Reference: ChEMBL document CHEMBL4359864, “The synthesis and in vitro biological evaluation of novel fluorinated tetrahydrobenzo[j]phenanthridine-7,12-diones against Mycobacterium tuberculosis” (Eur J Med Chem, 2019)
Converted amounts (≈) assume the structure as drawn. The source made the active and inactive calls.

What was measured:
Pseudomonas aeruginosa = assay: Antibacterial activity against Pseudomonas aeruginosa ATCC 9027 incubated for 24 hrs by resazurin dye based fluorimetric assay; assay type: functional, organism-based; conditions: ATCC 9027, 24 h
In short: (§1)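 Resazurin microtiter assay: compounds from 10 mM DMSO stock, twofold serial dilutions from 64 µM final in growth medium, in triplicate. Inoculum from frozen glycerol stocks. Exposure 24 h, or 7 days for Mtb H37Ra (7H9 + 0.5% glycerol + 10% OADC). Then 0.01% resazurin was added and plates were incubated at 37°C until pink. Fluorescence read at ex 550/em 590 nm; mean of triplicates.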

[1] = system: Mycobacterium tuberculosis; assay: Antibacterial activity against Mycobacterium tuberculosis H37Ra ATCC 25177 incubated for 7 days by resazurin dye based fluorimetric assay; assay type: functional, organism-based; conditions: H37Ra ATCC 25177, 168 h; in short: as §1
[2] = system: Mycobacterium tuberculosis; assay: Antimycobacterial activity against Mycobacterium tuberculosis H37Ra lux incubated for 7 days by luminometric assay; assay type: functional, organism-based; conditions: 168 h
In short: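 Twofold serial dilutions in 7H9/OADC/glycerol, in triplicate, inoculated with a suspension of 10.000 RLU per mL. After 7 days, n-decanal (1% v/v in ethanol) was added and luminescence read. IC50 and MIC (90% growth reduction) were derived from the mean of triplicates.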

[3] = Cytotoxicity against mouse J774A.1 cells assessed as reduction in cell viability incubated for 24 hrs by neutral red uptake assay; assay type: cell-based, J774.A1
In short: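 J774A.1 cells in DMEM + 10% iFCS, 37°C, 5% CO2, seeded at 40.000 cells/well and left overnight. Twofold dilutions from 128 µM final; 24 h exposure. Neutral red uptake for 3 h, dye extracted with 1:1 ethanol/acetic acid, OD read at 530 nm (reference 620 nm). CC50 = 50% reduction in uptake; mean of triplicates.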

[4] = Selectivity index, ratio of […] for cytotoxicity against mouse J774A.1 cells; assay type: toxicity, cell-based; conditions: read-out: Selectivity Index
Mycobacterium marinum = assay: Antimycobacterial activity against Mycobacterium marinum NCTC 2275 by resazurin dye based fluorimetric assay; assay type: functional, organism-based
In short: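 Resazurin microtiter method as for the bacterial panel. Mycobacteria grown in 7H9 with 10% OADC and 0.5% glycerol; for BCG, 0.05% Tween 80 replaced the glycerol. Cultures were sonicated and needle-passed to single cells. Incubation at 37°C, or 32°C for M. marinum. Fluorescence read at ex 550/em 590 nm; mean of triplicates.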

CYP450 [5] = molecular target: T1, CYP450 (Homo sapiens, UniProt P04798+P05177+P05181+P08684+P10632+P10635+P11509+P11712+P13584+P20813+P20815+P20853+P24462+P24903+P33260+P33261+P51589+P78329+P98187+Q02928+Q08477+Q16678+Q16696+Q5TCH4+Q6VVX0+Q7Z449+Q8TAV3+Q96SQ9+Q9HB55); assay: Microsomal stability in human liver microsomes assessed as CYP450-mediated metabolism by measuring compound remaining at 5 uM and measured for 30 mins in presence of NADPH by UPLC-MS/MS analysis (reference value: 100%); assay type: ADME; conditions: read-out: Stability
In short: (§2)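 Compound at 5 µM with 0.5 mg/mL liver microsomes in PBS. Phase I was started with 1 mM NADPH; phase II used 2 mM UDPGA. Diclofenac served as reference. Samples taken at 0, 15, 30 and 60 min were quenched in ice-cold acetonitrile, centrifuged at 4°C and analysed by LC-MS. Mean of at least two replicates ± SD.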

CYP450 [6] = molecular target: T1, CYP450; assay: Microsomal stability in human liver microsomes assessed as CYP450-mediated metabolism by measuring compound remaining at 5 uM and measured for 60 mins in presence of NADPH by UPLC-MS/MS analysis (reference value: 100%); assay type: ADME; conditions: read-out: Stability; in short: as §2
CYP450 [7] = assay: Microsomal stability in mouse liver microsomes assessed as CYP450-mediated metabolism by measuring compound remaining at 5 uM and measured for 15 mins in presence of NADPH by UPLC-MS/MS analysis (reference value: 100%); assay type: ADME; conditions: read-out: Stability; in short: as §2
CYP450 [8] = assay: Microsomal stability in mouse liver microsomes assessed as CYP450-mediated metabolism by measuring compound remaining at 5 uM and measured for 30 mins in presence of NADPH by UPLC-MS/MS analysis (reference value: 100%); assay type: ADME; conditions: read-out: Stability; in short: as §2
CYP450 [9] = assay: Microsomal stability in mouse liver microsomes assessed as CYP450-mediated metabolism by measuring compound remaining at 5 uM and measured for 60 mins in presence of NADPH by UPLC-MS/MS analysis (reference value: 100%); assay type: ADME; conditions: read-out: Stability; in short: as §2
UGT [10] = assay: Microsomal stability in mouse liver microsomes assessed as UGT-mediated metabolism by measuring compound remaining at 5 uM and measured for 15 mins in presence of UDPGA by UPLC-MS/MS analysis (reference value: 100%); assay type: ADME; conditions: read-out: Stability; in short: as §2
UGT [11] = assay: Microsomal stability in mouse liver microsomes assessed as UGT-mediated metabolism by measuring compound remaining at 5 uM and measured for 30 mins in presence of UDPGA by UPLC-MS/MS analysis (reference value: 100%); assay type: ADME; conditions: read-out: Stability; in short: as §2
UGT [12] = assay: Microsomal stability in mouse liver microsomes assessed as UGT-mediated metabolism by measuring compound remaining at 5 uM and measured for 60 mins in presence of UDPGA by UPLC-MS/MS analysis (reference value: 100%); assay type: ADME; conditions: read-out: Stability; in short: as §2
[13] = system: Mycobacterium tuberculosis; assay: Antimycobacterial activity against Mycobacterium tuberculosis H37Ra lux infected in mouse J774A.1 cells assessed as reduction in intracellular mycobacterial replication at 1.5 uM incubated for 24 to 72 hrs by luminometric assay relative to control; assay type: functional
In short: (§3)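 J774A.1 cells were infected at MOI 10 for 2 h at 37°C. Extracellular bacteria were killed with 100 µg/mL gentamicin for 1 h, then cells were washed and treated. At 24, 48 and 72 h, cells were lysed with 1% Triton X-100 and n-decanal was added to the lysate. Luminescence (RLU) reported as mean of triplicates ± SD.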

[14] = system: Mycobacterium tuberculosis; assay: Antimycobacterial activity against Mycobacterium tuberculosis H37Ra lux infected in mouse J774A.1 cells assessed as reduction in intracellular mycobacterial replication at 5.0 uM incubated for 24 to 72 hrs by luminometric assay relative to control; assay type: functional; in short: as §3
[15] = system: Mycobacterium tuberculosis; assay: Antimycobacterial activity against Mycobacterium tuberculosis H37Ra lux infected in mouse J774A.1 cells assessed as reduction in intracellular mycobacterial replication at 10.0 uM incubated for 24 to 72 hrs by luminometric assay relative to control; assay type: functional; in short: as §3
[16] = Genotoxicity in Salmonella typhimurium TA104 harboring with RecN2-4 assessed as S/N ratio at 1 to 100 uM measured for 4 hrs with 5 mins interval in presence of rat liver S9 fraction by luminescence based assay; assay type: toxicity, subcellular; conditions: salmonella enterica subsp. enterica serovar typhimurium, s9, 4 h
In short: (§4)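 VITOTOX test. Genox (recN2-4) and Cytox (pr1) S. typhimurium TA104 strains were diluted 250-fold and grown in 869 medium for 16 h at 36°C with shaking, then diluted 10-fold and grown 1 h more. Compounds tested at 1, 10 and 100 µM, with or without rat liver S9-mix. Luminescence read for 4 h at 5-min intervals. S/N thresholds: Genox >1.5 genotoxic; Cytox <0.8 toxic, >1.5 luminescence artefact.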

[17] = Genotoxicity in Salmonella typhimurium TA104 harboring with RecN2-4 assessed as S/N ratio at 1 to 100 uM measured for 4 hrs with 5 mins interval by luminescence based assay; assay type: toxicity; conditions: salmonella enterica subsp. enterica serovar typhimurium; in short: as §4

| SMILES | IC50 (Pseudomonas aeruginosa) | IC50 [1] | IC50 [2] | MIC90 [2] | CC50 at 24 h [3] | selectivity ratio [4] | IC50 (Mycobacterium marinum) | remaining at 0.5 h, 5 µM (CYP450 [5]) | remaining at 1 h, 5 µM (CYP450 [6]) | remaining at 0.25 h, 5 µM (CYP450 [7]) | remaining at 0.5 h, 5 µM (CYP450 [8]) | remaining at 1 h, 5 µM (CYP450 [9]) | remaining at 0.25 h, 5 µM (UGT [10]) | remaining at 0.5 h, 5 µM (UGT [11]) | remaining at 1 h, 5 µM (UGT [12]) | Activity [13] | Activity [14] | Activity [15] | Ratio [16] | Ratio [17] |
| --- | --- | --- | --- | --- | --- | --- | --- | --- | --- | --- | --- | --- | --- | --- | --- | --- | --- | --- | --- | --- |
| O=C1C2=C(C(=O)c3c1cnc1c(F)cccc31)C1CCC2C1 (stereo not given) | > 64 µM | 1 to 2 µM | 1.54 µM | 4.43 µM (≈ 1.3 µg/mL) | 85.5 µM | 19.3 | 3.3 µM | 100% | 100% | 100% | 100% | 100% | 77% | 70% | 61% | inactive | inactive | inactive | <= 1.5 | <= 1.5 |
| O=C1C2=C(C(=O)c3c1cnc1ccccc31)C1CCC2C1 (stereo not given) | > 64 µM | 1 to 2 µM | 1.28 µM | 6.33 µM (≈ 1.74 µg/mL) | 64.5 µM | 10.2 | 7.73 µM | 100% | 100% | 100% | 100% | 94% | 69% | 86% | 78% | 20.68% | 58.94% | 84.14% | <= 1.5 | <= 1.5 |
